Screening data (PubChem)
EWS-Fli block = inhibitors of EWS/Fli oncoprotein transcriptional activity; A673 NR0B1-luciferase reporter, viability-normalised; 350,000 compounds, 0.67% hits; inhibition, % at 12.6 µM;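 active = mean inhibition of at least 50% after viability correction, with every replicate also passing that limit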;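 also: firefly luciferase signal divided by Alamar Blue viability fluorescence both relative to DMSO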
HIV Env fusion = inhibitors of HIV Env-mediated cell fusion; HeLa-JRFL Env/CEM21 cell fusion, luciferase; inhibition, % at 12.3 µM; 360,000 compounds, 1.1% hits; AID 651610;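 active = mean replicate inhibition score of at least 50 and every replicate individually at or above 50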;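 also: 0% = plate neutral controls and 100% = maraviroc near 300 nM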
FGF22 binding-1 = FGF22 (human) thermal shift binding. Q9HCT0. recombinant FGF22 thermal shift, SYPRO orange fluorescence; percent of sucrose octasulfate shift, DMSO zero. activity (Tm shift, normalised), % at 9.99 µM. 340,000 compounds, 1.5% hits. AID 651658;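 active = mean Tm shift, scaled 0 neutral to 100 positive control, at about 1.3% or above, every replicate too, limit read from the data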
Target sequence (Q9HCT0 whole entry, looked up): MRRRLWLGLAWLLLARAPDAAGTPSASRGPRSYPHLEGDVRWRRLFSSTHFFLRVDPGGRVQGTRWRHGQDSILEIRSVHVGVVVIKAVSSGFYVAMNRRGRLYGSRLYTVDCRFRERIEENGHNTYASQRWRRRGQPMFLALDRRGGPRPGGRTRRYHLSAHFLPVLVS
PGC1a acetyl inh = modulators of PGC1a acetylation. U2OS PGC1a acetylation, AlphaScreen anti-acetyl-lysine; with virally co-expressed GCN5 acetyltransferase. 350,000 compounds, 0.17% hits. inhibition, % at 15.6 µM;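 active = every replicate shows inhibition of at least 40%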;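 also: 0% = neutral control wells and 100% = positive control wells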
PAX8 inh HTS = PAX8 transcriptional activity inhibition; RMG-I TPO-luciferase reporter, SteadyGlo, 24 h; inhibition, % at 12.6 µM; 360,000 compounds, 1.2% hits;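 active = mean replicate inhibition at least 60% with every replicate also reaching 60%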;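 also: luciferase light reporting Pax8 driven TPO promoter activity; plate controls were median of neutral control wells for no effect and mitoxantrone controls for full effect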
FN deposition inh = fibronectin deposition inhibition | AH1F fibroblasts, Alexa488-fibronectin deposition fluorescence, overnight | inhibition, % at 12.6 µM | 350,000 compounds, 0.086% hits | AID 743247;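 active = mean inhibition across replicates of 30% or more, regardless of how many single replicates reach that level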;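 also: positive control wells lacked labelled fibronectin entirely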
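Assay system: AH1F fibroblasts / Quantity: 10000 cells per well / Medium: DMEM plus 2% serum, read in PBS / Reagent: labelled fibronectin 24 nM / Dosing: single dose, pinned / Times: 1 h cell attachment, overnight exposure to compound and label / Signal: fluorescence, ex 485 nm, em 525 nm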
FGF22 binding-2 = FGF22 (human) binding in thermal shift; shares compounds with FGF22 binding-1; 1,000 compounds, 2% hits; recombinant FGF22 thermal shift, SYPRO orange fluorescence; thermal shift activity, °C (ΔTm) at 38 µM; AID 720646;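 active = fitted rise in melting shift crosses a set limit at or below the top valid dose tested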
FGF22 TSA DP = binds human FGF22 shifting its melting temperature; 50 tested, under 10 active; Thermal shift assay, SYPRO orange, melting temperature shift; Tm shift (activity), % at 38 µM; shares compounds with FGF22 binding-1;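 active = compounds whose fitted dose curve of melting temperature shift rises past a set threshold within the tested doses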
TSA no protein = shows thermal shift signal without protein, FGF22 counter-screen | AID 743019 | compound-only SYPRO orange thermal shift counter-screen, no protein | shares compounds with FGF22 binding-1 | AC50, µM (titrated, usually from 38 µM) | 1,000 compounds, 2% hits;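 active = rising signal whose fitted curve reaches the 0.54 level within the top valid dose, showing a melting point, actives reach about 13 µM in these data; inactive = the rest, including activity in the opposite direction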; also: value is where the raw curve crosses a fixed level and not half-maximal
An asterisk follows results filed as active; i = inactive; ? = inconclusive; . = no result shown; [ ] = remark or other dose. An excerpt weighted towards active compounds, which were near 3.1% of everything screened.

SMILES	EWS-Fli block	HIV Env fusion	FGF22 binding-1	PGC1a acetyl inh	PAX8 inh HTS	FN deposition inh	FGF22 binding-2	TSA no protein	others
OC[C@H]1[C@@H]2c3ccccc3NC[C@@H]2N1Cc1ccccc1Cl	11.4	.	1.4*	7.4	17.2	-13.8	0.227[42 µM]	i
CCOC(=O)N1CCN(C(=O)C[C@H]2C[C@@]3(C(=O)OC)C(=C[C@H](C(C)(C)C)O[C@@H]3C)N(Cc3ccccc3)C2=O)CC1	-3.2	20.1	-0.1	.	12.2	-1.0	.	.
COc1ccc(NC(=O)N(C)C[C@@H]2Oc3ccc(NS(=O)(=O)c4ccccc4)cc3C(=O)N([C@H](C)CO)C[C@H]2C)cc1	-3.0	-19.7[16.7 µM]	5.0*	2.0	.	-3.0	0.048[42 µM]	i
Cc1ccc(S(=O)(=O)N2CCOCC2)cc1NC(=O)CN1CCN(c2ccc(O)cc2)CC1	3.2	28.2	0.1	.	-19.9	-0.1	.	.
COc1ccc(S(=O)(=O)Nc2ccc3c(c2)[C@H]2C[C@H](CC(=O)O)O[C@@H](CO)[C@H]2O3)cc1	4.2	.	0.0	0.1	.	-5.8	.	.
Cc1cccc(-c2cc(NC=O)c3ncc(-c4cccc(C(=O)N(C)C)c4)n3c2)c1	27.2	-19.6	-0.2	.	41.2	7.1	.	.
O=C(COc1ccc2c(c1)oc(=O)c1ccccc12)NC(Cc1ccc(Cl)cc1)C(=O)O (stereo unspecified)	-2.9	.	1.6*	5.4	.	.	0.008	i
CCc1ccccc1NC(=O)c1cc([N+](=O)[O-])ccc1N1CCOCC1	0.3	-14.6	-0.3	.	36.0	7.8	.	.
O=C(c1ccccc1F)N1CC(=O)N2[C@@H](CO)[C@H](c3ccc(-c4ccc(F)cc4)cc3)[C@@H]2C1	-5.2	.	1.8*	-8.7	-21.0	.	0.142[42 µM]	i
Cc1ccc(S(=O)(=O)N2C[C@@H](O)COC[C@@H]3O[C@H](CC(=O)NCCN4CCCCC4)CC[C@H]32)cc1	-0.4	.	0.0	-2.0	0.6	-19.9	.	.
CCOc1ccc(N2C(=O)C(CC(=O)Nc3ccccc3)N(Cc3ccccn3)C2=S)cc1 (stereo unspecified)	2.1	8.9	1.5*	-4.8	22.2	-20.1	0.577	i
O=C(c1cccc(F)c1)N1C[C@H]2[C@@H](c3ccccc31)[C@@H](CO)N2C(=O)c1ccccn1	2.3	.	3.3*	-0.2	8.9	.	-0.048[42 µM]	i
CO[C@@H]1CN(C)C(=O)c2ccc(NC(=O)C3CCOCC3)cc2OC[C@@H](C)N(C)C[C@H]1C	3.0	0.5[16.7 µM]	.	-2.5	2.1	4.0	.	.
COc1cccc(NC(=O)CN(C)C(=O)c2cn(-c3ccccc3)nc2-c2cccs2)c1	-1.1	.	2.1*	-4.0	-0.7	-10.1	0.632	i
C/C=C/c1ccc2c(c1)O[C@@H](CN(C)Cc1ccncc1)[C@@H](C)CN([C@@H](C)CO)S2(=O)=O	-5.9	17.0[16.7 µM]	1.6*	-6.3	.	6.2	0.188[42 µM]	i
C[C@H](CO)N1C[C@H](C)[C@H](CN(C)S(=O)(=O)c2ccc(F)cc2)Oc2ccc(NC(=O)c3ccncc3)cc2C1=O	0.8	8.8[16.7 µM]	1.9*	-4.2	-8.3	-11.4	0.048	i
COC(=O)CN1C(=S)N(c2ccc(Cl)cc2)C(=O)C1CC(=O)Nc1ccc(F)cc1 (stereo unspecified)	1.0	-1.8	1.9*	.	-3.5	0.1	-0.156	i
CC(C)(C)c1ccc(C2CC2C(=O)N/N=C\c2ccc[nH]2)cc1 (stereo unspecified)	62.5*	98.4*	2.0*	36.3	53.4	-1.6	-0.039	i
CCOc1ccc(N2C(=O)C(CC(=O)Nc3ccc(F)cc3)N(Cc3ccccn3)C2=S)cc1 (stereo unspecified)	2.3	-8.2	1.7*	-5.7	1.4	-2.5	-0.354	i
O=C(CNC(=O)Cc1ccccc1)NCc1cccs1	-13.2	-0.6	0.0	1.6	9.2	18.2	.	.
COc1cc(C2C(C#N)=C(N)Oc3c2ccc2ccccc32)ccc1OCC(=O)Nc1ccccc1C (stereo unspecified)	.	20.9	.	.	14.7	0.3	.	.
C[C@H](CO)N1C[C@H](C)[C@H](CN(C)S(=O)(=O)c2ccc(F)cc2)Oc2ccc(NC(=O)CCCN(C)C)cc2C1=O	2.4	.	0.1	-4.8	-8.9	.	.	.
C/C=C/c1ccc2c(c1)O[C@@H](CN(C)C(=O)Nc1cccc(F)c1)[C@@H](C)CN([C@@H](C)CO)S2(=O)=O	-15.8	.	1.5*	-16.2	-7.0	.	-0.824[42 µM]	i
O=C(Nc1ccccc1)Nc1ccc2nnsc2c1	-121.4	-23.9	2.1*	.	-66.7	2.0	0.273	i
O=C(c1ccccn1)N1C[C@H]2[C@@H](c3ccccc31)[C@@H](CO)N2C(=O)c1ccccn1	4.3	.	11.2*	1.9	-3.7	.	-0.005[42 µM]	i
SMILES	EWS-Fli block	HIV Env fusion	FGF22 binding-1	PGC1a acetyl inh	PAX8 inh HTS	FN deposition inh	FGF22 binding-2	TSA no protein	others
O=C(N/N=C\c1c[nH]c2ccccc12)c1ccc(O)cc1	-0.7	4.1	6.7*	0.1	7.3	.	.	i
COc1ccc(CC(=O)NCC2CCCN(Cc3cccc(C(F)(F)F)c3)C2)cc1 (stereo unspecified)	17.4	17.5	0.1	5.6	12.7	2.1	.	.
Cc1cccc(S(=O)(=O)N2CC[C@H]3[C@@H](CO)N(C)c4ccc(-c5ccc(C#N)cc5)cc4[C@H]32)c1	1.1	.	0.1	-4.2	-22.3	4.4	.	.
COCc1cn(CC[C@H]2CC[C@@H](NC(=O)CCN3CCCCC3)[C@@H](CO)O2)nn1	0.2	-28.9[16.7 µM]	0.2	1.5	-4.3	3.7	.	.
CCC(=O)N1C[C@@H]2[C@H](c3ccccc31)[C@H](CO)N2C(=O)Nc1ccccc1	-2.9	.	0.6	4.1	-11.6	.	.	.
CC1C=NC(S(=O)(=O)N2CC[C@H]3[C@@H](CO)N(C)c4ccc(C#Cc5cccnc5)cc4[C@H]32)=N1 (stereo partly specified)	-12.0	.	0.1	-4.7	-21.9	4.9	.	.
C[C@H](CO)N1C[C@H](C)[C@H](CN(C)C(=O)Nc2ccc(C(F)(F)F)cc2)Oc2cc(-c3ccncc3)ccc2S1(=O)=O	10.1	7.6[16.7 µM]	1.4*	1.8	.	13.8	-0.199[42 µM]	i
C[C@@H]1CN([C@@H](C)CO)C(=O)c2cc(NC(=O)NC3CCCCC3)ccc2O[C@@H](C)CCCCO[C@H]1CN(C)Cc1ccc(Cl)c(Cl)c1	2.4	25.8[16.7 µM]	-1.3	.	?	.	.	.
Oc1c(C(Nc2ccccn2)c2ccccn2)ccc2cccnc12 (stereo unspecified)	.	-252.0	.	30.4	37.0	7.3	.	.
COc1ccc(N2C(=O)C(CC(=O)Nc3ccccc3)N(Cc3ccccn3)C2=S)cc1 (stereo unspecified)	9.5	0.3	1.7*	0.6	5.6	-4.6	-0.015	i
